Test results taken from ChEMBL document CHEMBL1800058, “Lathyrane diterpenoids from the roots of Euphorbia micractina and their biological activities” (J Nat Prod, 2011).
Active and inactive are the calls of the source. The rule behind the calls is not given here.

Assays:
[1] = tested on: Human immunodeficiency virus 1; experiment: Antiviral activity against HIV1 harboring vesicular stomatitis virus glycoprotein infected in human 293T cells assessed as inhibition of viral replication at 10 uM after 48 hrs by luciferase activity based luminometer analysis; type: functional, organism-based
[2] = tested on: A549; experiment: Cytotoxicity against human A549 cells at 10^-6 M after 96 hrs by MTT assay; type: functional, cell-based
[3] = molecular target: T1, Tyrosine-protein phosphatase non-receptor type 1 (Homo sapiens) (UniProt P18031); experiment: Inhibition of human recombinant GST-tagged PTP1B assessed as conversion of para-nitrophenyl phosphate to para-nitrophenol at 10^-6 M after 10 mins by microplate spectrophotometer analysis
T1 sequence (whole entry): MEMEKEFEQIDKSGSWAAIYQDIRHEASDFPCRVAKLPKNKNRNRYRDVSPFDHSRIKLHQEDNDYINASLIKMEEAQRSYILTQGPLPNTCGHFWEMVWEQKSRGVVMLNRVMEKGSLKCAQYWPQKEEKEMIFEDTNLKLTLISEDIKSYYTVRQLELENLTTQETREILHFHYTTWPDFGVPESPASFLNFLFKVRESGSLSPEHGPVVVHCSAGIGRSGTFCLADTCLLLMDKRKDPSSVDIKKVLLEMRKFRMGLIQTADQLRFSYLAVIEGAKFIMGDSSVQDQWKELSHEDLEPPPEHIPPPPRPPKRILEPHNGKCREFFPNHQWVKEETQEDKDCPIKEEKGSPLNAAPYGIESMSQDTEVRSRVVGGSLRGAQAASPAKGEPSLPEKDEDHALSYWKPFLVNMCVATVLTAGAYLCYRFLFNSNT

[4] = tested on: MCF7; experiment: Cytotoxicity against human MCF7 cells at 10^-6 M after 96 hrs by MTT assay; type: functional, cell-based
[5] = tested on: KETR3; experiment: Cytotoxicity against human Ketr3 cells at 10^-6 M after 96 hrs by MTT assay; type: functional, cell-based
[6] = tested on: Bel-7402; experiment: Cytotoxicity against human Bel7402 cells at 10^-6 M after 96 hrs by MTT assay; type: functional, cell-based
[7] = tested on: Aorta; experiment: Vasorelaxant activity in Sprague-Dawley rat […] thoracic aorta assessed as inhibition of phenylephrine-induced vasoconstriction at 10^-6 M relative to control; type: functional; parameters: scale not given: the % may be the effect or the level left
In short: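 Read-out was percent relaxation of phenylephrine-precontracted vessels. Verapamil served as the positive control at the same test concentration.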

[8] = tested on: BGC-823; experiment: Cytotoxicity against human BGC823 cells at 10^-6 M after 96 hrs by MTT assay; type: functional, cell-based
[9] = tested on: HCT-8; experiment: Cytotoxicity against human HCT8 cells at 10^-6 M after 96 hrs by MTT assay; type: functional, cell-based
[10] = tested on: Liver microsomes; experiment: Antioxidant activity against Fe2+-cystine-induced lipid peroxidation in rat liver microsomes at 10^-6 M after 15 mins by thiobarbituric acid method; type: functional; details: Microsome

SMILES | Activity [1] | Activity [2] | inhibition [3] | Activity [4] | Activity [5] | Activity [6] | Activity [7] [%] | Activity [8] | Activity [9] | Activity [10]
CC(=O)O[C@H]1[C@@H](C)C[C@]2(OC(C)=O)C(=O)/C(C)=C/[C@H]3[C@H](CC/C(C)=C/[C@@H]12)C3(C)C | inactive | inactive | inactive | inactive | inactive | inactive | <30 | inactive | inactive | inactive
C/C1=C\[C@H]2[C@@H](O)[C@@H](C)C[C@]2(OC(=O)c2ccccc2)C(=O)/C(C)=C/[C@H]2[C@H](CC1)C2(C)C | inactive | inactive | inactive | inactive | inactive | inactive | 42 | inactive | inactive | inactive
C/C1=C\[C@H]2[C@H](CC[C@@]3(C)O[C@@H]3[C@H]3[C@@H](OC(=O)/C=C/c4ccccc4)[C@@H](C)C[C@]3(O)C1=O)C2(C)C | inactive | inactive | inactive | inactive | inactive | inactive | <30 | inactive | inactive | inactive
CC(=O)O[C@@H]1[C@@H]2[C@H]3O[C@]3(C)CC[C@H]3[C@H](/C=C(\C)C(=O)[C@@]2(O)C[C@@H]1C)C3(C)C | inactive | inactive | inactive | inactive | inactive | inactive | <30 | inactive | inactive | inactive
CC(=O)O[C@@H]1[C@@H]2[C@H]3O[C@]3(C)CC[C@H]3[C@H](/C=C(\C)C(=O)[C@@]2(OC(=O)c2ccccc2)C[C@@H]1C)C3(C)C | inactive | inactive | inactive | inactive | inactive | inactive | 41 | inactive | inactive | inactive
C/C1=C/C[C@H]2[C@H](/C=C(\C)C(=O)[C@@]3(OC(=O)/C=C/c4ccccc4)C[C@H](C)[C@@H]4OC(C)(C)O[C@@H]1[C@@H]43)C2(C)C | – | inactive | inactive | inactive | inactive | inactive | <30 | inactive | inactive | inactive
CC(=O)O[C@@H]1[C@H]2[C@@H](O)/C(C)=C\C[C@H]3[C@H](/C=C(\C)C(=O)[C@@]2(OC(=O)c2ccccc2)C[C@@H]1C)C3(C)C | inactive | inactive | inactive | inactive | inactive | inactive | 48 | inactive | inactive | inactive
CC(=O)O[C@H]1/C(C)=C\C[C@H]2[C@H](/C=C(\C)C(=O)[C@@]3(OC(=O)c4ccccc4)C[C@H](C)[C@H](O)[C@H]13)C2(C)C | inactive | inactive | inactive | inactive | inactive | inactive | 50 | inactive | inactive | inactive
C/C1=C/C[C@H]2[C@@H](/C=C(\C)C(=O)[C@@]3(OC(=O)c4ccccc4)C[C@H](C)[C@H](O)[C@@H]3[C@@H]1O)C2(C)C | inactive | – | – | – | – | – | 53 | – | – | –
